The source made the active and inactive calls. No cut-off for these calls is given here.
Assays:
[1] = species on record: Homo sapiens; experiment: Selectivity ratio of Ke for human delta opioid receptor to Ke for human kappa opioid receptor
[2] = species on record: Homo sapiens; experiment: Selectivity ratio of Ke for human mu opioid receptor to Ke for human kappa opioid receptor
[3] = target: Kappa-type opioid receptor (Homo sapiens) (UniProt P41145); experiment: Antagonist activity at human kappa opioid receptor expressed in CHO cells assessed as inhibition of U69,593-stimulated [35S]GTPgammaS binding; format: functional, cell-based
Chain of Kappa-type opioid receptor (Homo sapiens) (P41145 whole entry): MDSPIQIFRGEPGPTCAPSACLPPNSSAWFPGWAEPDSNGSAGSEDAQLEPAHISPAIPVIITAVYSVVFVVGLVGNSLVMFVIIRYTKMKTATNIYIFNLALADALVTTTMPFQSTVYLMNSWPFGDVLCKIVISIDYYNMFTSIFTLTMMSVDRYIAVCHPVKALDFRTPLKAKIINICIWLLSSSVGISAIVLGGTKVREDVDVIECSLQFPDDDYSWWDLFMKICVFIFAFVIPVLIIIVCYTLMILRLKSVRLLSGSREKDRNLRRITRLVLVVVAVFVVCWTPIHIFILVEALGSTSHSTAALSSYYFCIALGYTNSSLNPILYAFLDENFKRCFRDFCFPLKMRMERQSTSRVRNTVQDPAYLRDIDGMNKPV
Procedure, shortened: (§1)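 Agonist concentration-response curves (eight concentrations, duplicate) were run with or without a single test-compound concentration. Ke = [L]/(DR−1), where [L] is the test-compound concentration and DR is the ratio of agonist EC50 with versus without compound. At least two test-compound concentrations were used, chosen to shift agonist EC50 rightward at least four-fold while keeping a clear upper asymptote.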

[4] = target: Delta-type opioid receptor (Homo sapiens) (UniProt P41143); experiment: Antagonist activity at human delta opioid receptor expressed in CHO cells assessed as inhibition of DPDPE-stimulated [35S]GTPgammaS binding; format: functional, cell-based; procedure, shortened: as §1
Chain of Delta-type opioid receptor (Homo sapiens) (P41143 whole entry): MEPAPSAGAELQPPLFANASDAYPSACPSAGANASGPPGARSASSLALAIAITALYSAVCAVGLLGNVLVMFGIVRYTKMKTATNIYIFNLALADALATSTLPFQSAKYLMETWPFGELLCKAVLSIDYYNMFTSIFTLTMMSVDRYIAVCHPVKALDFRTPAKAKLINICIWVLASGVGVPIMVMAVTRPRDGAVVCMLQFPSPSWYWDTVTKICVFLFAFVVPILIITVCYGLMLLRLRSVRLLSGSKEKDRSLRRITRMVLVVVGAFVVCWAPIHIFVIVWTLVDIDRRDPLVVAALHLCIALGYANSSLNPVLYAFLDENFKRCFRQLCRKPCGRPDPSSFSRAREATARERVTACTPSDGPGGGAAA

[5] = target: Kappa-type opioid receptor (Homo sapiens) (UniProt P41145); experiment: Intrinsic activity at human kappa opioid receptor expressed in CHO cells at 10 uM by [35S]GTPgammaS binding assay; format: functional, cell-based
[6] = target: Delta-type opioid receptor (Homo sapiens) (UniProt P41143); experiment: Intrinsic activity at human delta opioid receptor expressed in CHO cells at 10 uM by [35S]GTPgammaS binding assay; format: functional, cell-based
[7] = target: Mu-type opioid receptor (Homo sapiens) (UniProt P35372); details: CHO
Chain of Mu-type opioid receptor (Homo sapiens) (P35372 whole entry): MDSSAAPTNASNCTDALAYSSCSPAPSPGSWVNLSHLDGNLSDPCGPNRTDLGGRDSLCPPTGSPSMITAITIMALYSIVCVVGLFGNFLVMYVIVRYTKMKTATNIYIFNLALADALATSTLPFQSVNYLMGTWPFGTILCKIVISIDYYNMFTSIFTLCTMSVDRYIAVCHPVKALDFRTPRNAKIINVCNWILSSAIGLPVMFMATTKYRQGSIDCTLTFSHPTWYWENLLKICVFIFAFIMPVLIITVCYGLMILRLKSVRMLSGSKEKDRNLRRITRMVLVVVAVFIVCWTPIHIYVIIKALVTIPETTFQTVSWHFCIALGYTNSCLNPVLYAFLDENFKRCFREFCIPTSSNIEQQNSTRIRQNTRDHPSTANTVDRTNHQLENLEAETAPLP

SMILES	Ratio Ke [1]	Ratio Ke [2]	Ke [3] [nM]	Ke [4] [nM]	Activity [5]	Activity [6]	Ke [7] [nM]
COc1ccc(Oc2ccc(C(=O)N[C@H](CN3CCN(c4cccc(O)c4)[C@@H](C)C3)C(C)C)cc2)cc1	2300	28	0.6	1380	inactive	inactive	17
COc1ccc(C(=O)N[C@H](CN2CCN(c3cccc(O)c3)[C@@H](C)C2)C(C)C)cc1OC		4	81.7			inactive	
Cc1cc(C(=O)N[C@H](CN2CCN(c3cccc(O)c3)[C@@H](C)C2)C(C)C)ccc1Oc1ccccc1	691	24	0.63	435	inactive	inactive	15
CC(C)[C@@H](CN1CCN(c2cccc(O)c2)[C@@H](C)C1)NC(=O)c1ccc(Oc2ccccc2F)cc1	126	28	0.76	96	inactive	inactive	21.1
CC(C)[C@@H](CN1CCN(c2cccc(O)c2)[C@@H](C)C1)NC(=O)c1ccc(Oc2cccc(F)c2)cc1	117	20	1.48	173	inactive	inactive	30
Cc1cc(C)cc(Oc2ccc(C(=O)N[C@H](CN3CCN(c4cccc(O)c4)[C@@H](C)C3)C(C)C)cc2)c1	80	26	0.98	78	inactive	inactive	25
CC(C)[C@@H](CN1CCN(c2cccc(O)c2)[C@@H](C)C1)NC(=O)c1ccc(Oc2cccc(C(F)(F)F)c2)cc1	45	18	1.2	54	inactive	inactive	21
Cc1ccc(O)c(Oc2ccc(C(=O)N[C@H](CN3CCN(c4cccc(O)c4)[C@@H](C)C3)C(C)C)cc2)c1					inactive	inactive	
CC(C)[C@@H](CN1CCN(c2cccc(O)c2)[C@@H](C)C1)NC(=O)c1ccc(Oc2cccc(O)c2)cc1	338	37	1.85	625	inactive	inactive	69
CC(C)[C@@H](CN1CCN(c2cccc(O)c2)[C@@H](C)C1)NC(=O)c1ccc(Oc2ccc(O)cc2)cc1	197	8	8.6	1700	inactive	inactive	71
Cc1cccc(Oc2ccc(C(=O)N[C@H](CN3CCN(c4cccc(O)c4)[C@@H](C)C3)C(C)C)cc2)c1	771	77	0.17	131	inactive	inactive	13
COc1cc(C(=O)N[C@H](CN2CCN(c3cccc(O)c3)[C@@H](C)C2)C(C)C)ccc1Oc1cccc(C)c1	372	140	0.25	93	inactive	inactive	35.1
COc1ccccc1Oc1ccc(C(=O)N[C@H](CN2CCN(c3cccc(O)c3)[C@@H](C)C2)C(C)C)cc1	155	23	5.6	869	inactive	inactive	127
Cc1ccc(Oc2ccc(C(=O)N[C@H](CN3CCN(c4cccc(O)c4)[C@@H](C)C3)C(C)C)cc2)cc1	272	29	0.69	188	inactive	inactive	20
Cc1cccc(Oc2ccc(C(=O)N[C@H](CN3CCN(c4cccc(O)c4)[C@@H](C)C3)C(C)C)c(C)c2)c1	22	28	0.65		inactive	inactive	
COc1cc(Oc2cccc(C)c2)ccc1C(=O)N[C@H](CN1CCN(c2cccc(O)c2)[C@@H](C)C1)C(C)C	48	38	1.3	63	inactive	inactive	49
Cc1cccc(Oc2ccc(C(=O)N[C@H](CN3CCN(c4cccc(O)c4)[C@@H](C)C3)C(C)C)cc2C)c1	131	89	0.16	21	inactive	inactive	14.4
COc1cccc(Oc2ccc(C(=O)N[C@H](CN3CCN(c4cccc(O)c4)[C@@H](C)C3)C(C)C)cc2)c1	2380	52	0.63	1500	inactive	inactive	33

Further lines, results first:

Ratio Ke [1]	Ratio Ke [2]	Ke [3] [nM]	Ke [4] [nM]	Activity [5]	Activity [6]	Ke [7] [nM]	SMILES
272	70	0.34	93	inactive	inactive	23.8	Cc1cccc(Oc2ccc(C(=O)N[C@H](CN3CCN(c4cccc(O)c4)[C@@H](C)C3)C(C)C)cc2)c1O
88	35	0.48	42	inactive	inactive	17	CC(C)[C@@H](CN1CCN(c2cccc(O)c2)[C@@H](C)C1)NC(=O)c1ccc(Oc2cccc(Br)c2)cc1
20	43	0.42	8.3	inactive	inactive	18	CC(C)[C@@H](CN1CCN(c2cccc(O)c2)[C@@H](C)C1)NC(=O)c1ccc(Oc2cccc(Cl)c2)cc1
			1310	inactive	inactive	74.2	CC(C)[C@@H](CN1CCN(c2cccc(O)c2)[C@@H](C)C1)NC(=O)[C@H]1Cc2ccc(O)cc2CN1
1120	38	1.6	1790	inactive	inactive	60	CC(C)[C@@H](CN1CCN(c2cccc(O)c2)[C@@H](C)C1)NC(=O)c1ccc(Oc2ccccc2)nc1
463	63	1.9		inactive	inactive		Cc1cccc(Oc2ccc(C(=O)N[C@H](CN3CCN(c4cccc(O)c4)[C@@H](C)C3)C(C)C)c(O)c2)c1
42	7	5		inactive	inactive		CC(C)[C@@H](CN1CCN(c2cccc(O)c2)[C@@H](C)C1)NC(=O)c1ccc(Oc2ccccc2O)c(Cl)c1
723	36	2.8	2020	inactive	inactive	101	CC(C)[C@@H](CN1CCN(c2cccc(O)c2)[C@@H](C)C1)NC(=O)c1ccc(Oc2ccccc2)cn1
7	5	16.3		inactive	inactive	74	COc1cc(C(=O)N[C@H](CN2CCN(c3cccc(O)c3)[C@@H](C)C2)C(C)C)ccc1Oc1ccccc1O
5	3	3	15	inactive	inactive	8.2	Cc1ccc(O)c(Oc2ccc(C(=O)N[C@H](CN3CCN(c4cccc(O)c4)[C@@H](C)C3)C(C)C)cc2Cl)c1
906	146	1.06	960	inactive	inactive	125	CC(C)[C@@H](CN1CCN(c2cccc(O)c2)[C@@H](C)C1)NC(=O)c1ccc(Oc2ccccc2O)cc1
142	24	0.57	81	inactive	inactive	13.7	Cc1cccc(Oc2ccc(C(=O)N[C@H](CN3CCN(c4cccc(O)c4)[C@@H](C)C3)C(C)C)cc2O)c1
			1550	inactive	inactive	49.4	CC(C)[C@@H](CN1CCN(c2cccc(O)c2)[C@H](C)C1)NC(=O)[C@H]1Cc2ccc(O)cc2CN1
3790	148	0.29	1100	inactive	inactive	43	Cc1cccc(Oc2ccc(C(=O)N[C@H](CN3CCN(c4cccc(O)c4)[C@@H](C)C3)C(C)C)cc2Cl)c1
19	1.6	6.2		inactive	inactive		COc1cc(C(=O)N[C@H](CN2CCN(c3cccc(O)c3)[C@@H](C)C2)C(C)C)ccc1Oc1cc(C)ccc1O

Source: ChEMBL document CHEMBL2380235, “Discovery of N-{4-[(3-hydroxyphenyl)-3-methylpiperazin-1-yl]methyl-2-methylpropyl}-4-phenoxybenzamide analogues as selective kappa opioid receptor antagonists” (J Med Chem, 2013)
